Test results: ChEMBL document CHEMBL3286113, “New potent antibacterial oxazolidinone (MRX-I) with an improved class safety profile” (J Med Chem, 2014)
In brackets after ≈: the same amount, converted by molar mass. Activity calls are given as the source filed them. The calls are words filed in the database; no cut-off is given here.

Assays:
Staphylococcus aureus [1] = test: Antibacterial activity against methicillin-resistant Staphylococcus aureus isolate 0605 in po dosed mouse thigh infection model; type: functional, organism-based; conditions: Thigh muscle
Cytochrome P450 2D6 = Cytochrome P450 2D6 (Homo sapiens, UniProt P10635); test: Inhibition of CYP2D6 (unknown origin) at 1 to 200 uM; type: ADME
Chain of Cytochrome P450 2D6 (P10635 whole entry): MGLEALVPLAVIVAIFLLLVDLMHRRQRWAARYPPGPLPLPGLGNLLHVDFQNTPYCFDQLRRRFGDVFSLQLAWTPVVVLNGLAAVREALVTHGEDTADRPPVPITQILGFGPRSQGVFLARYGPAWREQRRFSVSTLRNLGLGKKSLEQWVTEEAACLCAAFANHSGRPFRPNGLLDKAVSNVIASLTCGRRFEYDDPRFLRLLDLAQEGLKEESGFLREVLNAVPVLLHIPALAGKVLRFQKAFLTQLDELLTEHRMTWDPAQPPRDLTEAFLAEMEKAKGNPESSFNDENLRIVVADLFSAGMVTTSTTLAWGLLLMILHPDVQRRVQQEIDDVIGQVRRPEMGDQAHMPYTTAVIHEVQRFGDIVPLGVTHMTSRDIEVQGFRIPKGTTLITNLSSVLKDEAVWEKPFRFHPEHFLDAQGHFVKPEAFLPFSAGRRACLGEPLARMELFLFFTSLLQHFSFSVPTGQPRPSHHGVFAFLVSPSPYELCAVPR

Rattus norvegicus [2] = test: Toxicity in female rat assessed as effect on mean corpuscular volume at 20 mg/kg/day, po bid administered for 4 weeks (reference value: 53.72 fL); type: organism-based; set-up: route oral; conditions: in vivo, 672 h
[3] = Tmax in po dosed mouse; type: ADME, organism-based; conditions: in vivo
Rattus norvegicus [4] = test: Toxicity in female rat assessed as effect on hemoglobin level at 200 to 300 mg/kg/day, po bid administered for 4 weeks (reference value: 141.8 g/L); type: organism-based; set-up: route oral; conditions: in vivo, 672 h
Staphylococcus aureus [5] = test: Antibacterial activity against Staphylococcus aureus measured after 6 serial passages; type: functional
Staphylococcus aureus [6] = test: Antibacterial activity against methicillin-sensitive Staphylococcus aureus ATCC 29213 in mouse thigh infection model assessed as reduction of log10 CFU per thigh at 10 mg/kg, po; type: functional
Procedure, shortened: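 Mouse thigh infection with S. aureus ATCC29213 (MSSA), 10 animals per dosing group. Oral doses were 5, 10, 20, 40 and 80 mg/kg. The read-out was log CFU per thigh after treatment, and the reduction (ΔLogCFU/thigh) was reported.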

[7] = AUC (0 to t) in female rat at 45 mg/kg, po; type: ADME, organism-based; set-up: dose 45 mg/kg, route oral; conditions: plasma
Procedure, shortened: (§1)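 Rat PK by gender, with single oral doses of 5, 15 and 45 mg/kg and an iv dose of 5 mg/kg. Tmax, Cmax, T1/2 and AUC0−t were reported per gender.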

Rattus norvegicus [8] = test: Toxicity in female rat assessed as effect on WBC count at 20 mg/kg/day, po bid administered for 4 weeks (reference value: 3.66 x 10^9/L); type: organism-based; set-up: route oral; conditions: in vivo, 672 h
[9] = Cmax in female rat at 45 mg/kg, po; type: ADME, organism-based; set-up: dose 45 mg/kg, route oral; conditions: in vivo
[10] = Toxicity in po dosed rat administered as bid for 4 weeks; type: organism-based; conditions: in vivo
Staphylococcus aureus [11] = test: Antibacterial activity against Staphylococcus aureus assessed as time required for growth inhibition; type: functional
[12] = system: Staphylococcus saprophyticus; test: Antibacterial activity against Staphylococcus saprophyticus; type: functional
Cytochrome P450 2E1 = Cytochrome P450 2E1 (Homo sapiens, UniProt P05181); test: Inhibition of CYP2E1 (unknown origin); type: ADME
Chain of Cytochrome P450 2E1 (P05181 whole entry): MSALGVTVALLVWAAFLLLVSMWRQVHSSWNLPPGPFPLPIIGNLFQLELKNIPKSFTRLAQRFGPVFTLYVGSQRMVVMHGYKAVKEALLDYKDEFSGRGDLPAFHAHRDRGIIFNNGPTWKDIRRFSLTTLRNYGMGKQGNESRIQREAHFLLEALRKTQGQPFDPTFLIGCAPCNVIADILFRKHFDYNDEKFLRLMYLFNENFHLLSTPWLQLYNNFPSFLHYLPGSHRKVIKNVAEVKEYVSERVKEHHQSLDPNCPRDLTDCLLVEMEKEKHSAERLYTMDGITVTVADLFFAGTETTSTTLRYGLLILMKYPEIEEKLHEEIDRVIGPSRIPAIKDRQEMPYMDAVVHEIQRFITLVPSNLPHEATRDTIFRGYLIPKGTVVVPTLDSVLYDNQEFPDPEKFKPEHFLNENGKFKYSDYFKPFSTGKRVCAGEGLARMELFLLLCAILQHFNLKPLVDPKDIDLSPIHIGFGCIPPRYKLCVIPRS

[13] = Tmax in female rat at 45 mg/kg, po; type: ADME, organism-based; set-up: dose 45 mg/kg, route oral; conditions: in vivo
Procedure, shortened: (§2)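 Male and female rats received single oral doses of 5, 15 or 45 mg/kg, with 5 mg/kg iv as a reference arm. Tmax was read from the plasma concentration–time profile for each gender.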

[14] = AUC (0 to t) in female rat at 5 mg/kg, iv; type: ADME, organism-based; set-up: dose 5 mg/kg, route intravenous; conditions: plasma; procedure, shortened: as §1
Staphylococcus aureus [15] = test: Antibacterial activity against methicillin-resistant Staphylococcus aureus isolate 0605 in po dosed mouse systemic infection model; type: functional; conditions: isolate 0605, po
[16] = Elimination half life in fasted human at 300 mg, po administered as single dose; type: ADME, organism-based; conditions: in vivo, read-out: beta t1/2 (converted)
Procedure, shortened: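 Healthy volunteers (12; six of each sex) in a three-period Latin-square crossover. Each received single oral doses of 300, 600 and 900 mg under fasting conditions, with a 1-week washout between doses. Parameters from a noncompartmental model.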

Homo sapiens [17] = test: Toxicity in human assessed as change in reticulocyte count at 600 to 800 mg, po administered as single dose with meal on day 1 and day 15 followed by bid with meal on day 2 to day 14 measured during compound treatment; type: organism-based; conditions: in vivo
[18] = Half life in male rat at 45 mg/kg, po; type: ADME, organism-based; set-up: dose 45 mg/kg, route oral; conditions: in vivo
[19] = Clastogenicity in CHL cells assessed as induction of structural chromosomal aberration at 25 to 200 ug/mL measured over 24 hrs in absence of metabolic activation; type: toxicity, cell-based, Cricetulus griseus; conditions: chinese hamster
Procedure, shortened: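 Chromosomal aberration test in Chinese hamster lung cells, run with and without metabolic activation. Exposure was 50−400 μg/mL for 6 h or 25−200 μg/mL for 24 h, and structural chromosome aberrations were scored.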

Rattus norvegicus [20] = test: Acute toxicity in rat administered as single dose; type: organism-based; conditions: in vivo
Streptococcus pneumoniae [21] = test: Bactericidal activity against penicillin intermediate-sensitive Streptococcus pneumoniae; type: functional
Rattus norvegicus [22] = test: Toxicity in female rat assessed as effect on platelet count at 20 mg/kg/day, po bid administered for 4 weeks (reference value: 654.6 x 10^9/L); type: organism-based; set-up: route oral; conditions: in vivo, 672 h
Cytochrome P450 2C9 = Cytochrome P450 2C9 (Homo sapiens, UniProt P11712); test: Inhibition of CYP2C9 (unknown origin) at 1 to 200 uM; type: ADME
Chain of Cytochrome P450 2C9 (P11712 whole entry): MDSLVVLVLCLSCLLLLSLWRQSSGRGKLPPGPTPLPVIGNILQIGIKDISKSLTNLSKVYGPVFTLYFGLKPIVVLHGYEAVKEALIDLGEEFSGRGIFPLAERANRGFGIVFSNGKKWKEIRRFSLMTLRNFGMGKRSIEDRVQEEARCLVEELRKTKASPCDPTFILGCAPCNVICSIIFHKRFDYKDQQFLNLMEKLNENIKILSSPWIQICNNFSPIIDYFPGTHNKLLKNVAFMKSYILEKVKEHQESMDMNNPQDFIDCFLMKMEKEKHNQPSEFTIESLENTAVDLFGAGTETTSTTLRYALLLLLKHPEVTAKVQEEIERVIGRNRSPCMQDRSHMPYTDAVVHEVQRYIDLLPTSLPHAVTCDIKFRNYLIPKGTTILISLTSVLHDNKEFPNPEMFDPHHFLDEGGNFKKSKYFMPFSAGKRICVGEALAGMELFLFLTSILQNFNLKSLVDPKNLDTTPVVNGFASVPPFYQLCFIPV

Staphylococcus aureus [23] = test: Antibacterial activity against linezolid-resistant Staphylococcus aureus isolate 4184; type: functional
[24] = Tmax in male rat at 45 mg/kg, po; type: ADME, organism-based; set-up: dose 45 mg/kg, route oral; conditions: in vivo; procedure, shortened: as §2
Staphylococcus aureus [25] = test: Antibacterial activity against Staphylococcus aureus assessed as low frequency of spontaneous resistance; type: functional, organism-based
[26] = Half life in po dosed mouse; type: ADME, organism-based; conditions: in vivo
Staphylococcus aureus [27] = test: Antibacterial activity against Staphylococcus aureus measured after 3 serial passages; type: functional
[28] = AUC (0 to 24 hrs) in human at 800 mg, po administered as single dose with meal measured on day 15; type: ADME, organism-based; set-up: dose 800 mg, time < 24 hr, route oral; conditions: plasma
Procedure, shortened: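 Randomized, double-blind, placebo-controlled multiple-dose study in 32 healthy subjects (half male, half female). Subjects took 28 oral doses of 600 or 800 mg over 15 days, each with a meal. A single dose was given on days 1 and 15 for full PK, and doses were given Q12h from day 2 to day 14. AUC0−24 was measured on days 1 and 15.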

Rattus norvegicus [29] = test: Toxicity in female rat assessed as effect on mean corpuscular hemoglobin level at 100 mg/kg/day, po bid administered for 4 weeks (reference value: 19.5 pg); type: organism-based; set-up: route oral; conditions: in vivo, 672 h
[30] = Tmax in female rat at 5 mg/kg, po; type: ADME, organism-based; set-up: dose 5 mg/kg, route oral; conditions: in vivo; procedure, shortened: as §2
[31] = Half life in male rat at 5 mg/kg, iv; type: ADME, organism-based; set-up: dose 5 mg/kg, route intravenous; conditions: in vivo
Streptococcus pneumoniae [32] = test: Antibacterial activity against penicillin intermediate-sensitive Streptococcus pneumoniae ATCC 49619 clinical isolate; type: functional
Mus musculus = test: Dose normalized AUC (0 to t) in po dosed mouse; type: ADME, organism-based; conditions: in vivo
[33] = Cmax in male rat at 5 mg/kg, po; type: ADME, organism-based; set-up: dose 5 mg/kg, route oral; conditions: in vivo
[34] = Clastogenicity in CHL cells assessed as induction of structural chromosomal aberration at 50 to 400 ug/mL measured over 6 hrs in presence of metabolic activation; type: toxicity, cell-based, Cricetulus griseus; conditions: chinese hamster
Procedure, shortened: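 Chinese hamster lung cells scored for structural chromosome aberrations with or without metabolic activation. Exposure was 50–400 μg/mL over 6 h, or 25–200 μg/mL over 24 h.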

Staphylococcus aureus [35] = test: Antibacterial activity against methicillin-resistant Staphylococcus aureus isolate 0605 in mouse thigh infection model assessed as reduction of log10 CFU per thigh at 40 mg/kg, po; type: functional
Staphylococcus aureus [36] = test: Antibacterial activity against methicillin-resistant Staphylococcus aureus isolate 0605 in mouse thigh infection model assessed as reduction of log10 CFU per thigh at 10 mg/kg, po; type: functional
Homo sapiens [37] = test: Toxicity in human at 600 to 800 mg, po administered as single dose with meal on day 1 and day 15 followed by bid with meal on day 2 to day 14 measured during compound treatment; type: organism-based; conditions: in vivo
Staphylococcus aureus [38] = test: Antibacterial activity against methicillin-sensitive Staphylococcus aureus ATCC 29213 in po dosed mouse systemic infection model; type: functional; conditions: ATCC 29213, po

## O=C1C=CN(c2c(F)cc(N3C[C@H](CNc4ccon4)OC3=O)c(F)c2F)CC1 [CONTEZOLID]
Staphylococcus aureus [1]
  Activity: Dose-dependent effect
Cytochrome P450 2D6
  inhibition (INH): Not Active
Rattus norvegicus [2]
  Activity: 54.52 fL
[3]
  Tmax: 0.5 h
Rattus norvegicus [4]
  Activity: 117.6 g/L
Staphylococcus aureus [5]
  MIC: 2 µg/mL (≈ 4.9 µM)
Staphylococcus aureus [6]
  deltalog10CFU: 3.29
[7]
  AUC(0-t): 230000 ng·h/mL
Rattus norvegicus [8]
  Activity: 4.5 ×10⁹ /L
[9]
  Cmax: 50000 ng/mL
[10]
  NOAEL at 672 h: 100 mg/kg/day
Staphylococcus aureus [11]
  Time: 1.6 h
[12]
  MIC50: 0.5 µg/mL (≈ 1.22 µM)
  MIC90: 1 µg/mL (≈ 2.45 µM)
Cytochrome P450 2E1
  IC50: 9.6 µM
[13]
  Tmax: 1.67 h
[14]
  AUC(0-t): 25200 ng·h/mL
Staphylococcus aureus [15]
  ED50: 12 mg/kg
[16]
  half-life: 2.18 h
Homo sapiens [17]
  Activity: Non-toxic
[18]
  half-life: 1.07 h
[19]
  Activity: Non-toxic
Rattus norvegicus [20]
  Activity: 5000 mg/kg
Streptococcus pneumoniae [21]
  MIC50: 0.5 µg/mL (≈ 1.22 µM)
  MIC90: 0.5 µg/mL (≈ 1.22 µM)
Rattus norvegicus [22]
  Activity: 638.2 ×10⁹ /L
Cytochrome P450 2C9
  inhibition (INH): Not Active
Staphylococcus aureus [23]
  MIC: > 16 µg/mL
[24]
  Tmax: 1 h
Staphylococcus aureus [25]
  Activity: Active
[26]
  half-life: 1 h
Staphylococcus aureus [27]
  MIC: 2 µg/mL (≈ 4.9 µM)
[28]
  AUC(0-t) at 24 h: 90400 ng·h/mL
Rattus norvegicus [29]
  Activity: 20.28 pg
[30]
  Tmax: 0.67 h
[31]
  half-life: 0.99 h
Streptococcus pneumoniae [32]
  MIC: 1 µg/mL (≈ 2.45 µM)
Mus musculus
  AUCt/dose: 1654 ng·h/mL/mg/kg
[33]
  Cmax: 4600 ng/mL
[34]
  Activity: Non-toxic
Staphylococcus aureus [35]
  deltalog10CFU: 4.13
Staphylococcus aureus [36]
  deltalog10CFU: 2.47
Homo sapiens [37]
  Activity: Non-toxic
Staphylococcus aureus [38]
  ED50: 8 mg/kg
